From ChEMBL document CHEMBL4813946, “Discovery of novel 4-azaaryl-N-phenylpyrimidin-2-amine derivatives as potent and selective FLT3 inhibitors for acute myeloid leukaemia with FLT3 mutations” (Eur J Med Chem, 2021) come the findings set out here.

The target of test [1] is Receptor-type tyrosine-protein kinase FLT3 (Homo sapiens, UniProt P36888, ITD). As to the kind of experiment: Inhibition of FLT3 ITD mutant (unknown origin) using Glu/Tyr peptide substrate incubated for 80 mins measured after 40 mins incubation under dark by ADP-glo based luminescence assay. Background: In ADP-Glo the light output rises with the ADP produced.
The next test deals with MV4-11. As to the kind of experiment: Antiproliferative activity against human MV4-11 cells incubated for 72 hrs by resazurin assay. In kind it is functional. In short, it runs like this:
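Cells seeded and pre-incubated 24 h at 37 °C, 5% CO2, then given a five-fold dilution series of compound (from 10 mM DMSO stock) in medium, in triplicate. Resazurin added after 72 h exposure, 4 h in dark at 37 °C. Fluorescence read at 570/585 nm, normalised to DMSO vehicle. GI50 by non-linear regression; mean ± SD of at least two replicates.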
In general terms: The colour change of resazurin is a common sign of viable cells or microbes.

Test [2] addresses Cyclin-dependent kinase 1/cyclin B1 (Homo sapiens, UniProt P06493). As to the kind of experiment: Inhibition of CDK1/cyclin B (unknown origin) using histone 1 protein substrate incubated for 120 mins measured after 40 mins incubation under dark by ADP-glo based luminescence assay. It is filed as protein-complex assay. Put shortly: (§1)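 In-house ADP-Glo assay with 2 mM DMSO stocks. Kinases were CDK1/cyclin B at 1 nM, CDK2/cyclin E1 at 10 nM and CDK7/cyclin H/MAT1 at 40 nM. Substrate was histone 1 for CDK1 and CDK2, and a RNA pol II CTD peptide for CDK7. Compound at 8–10 concentrations, 1:3 serial, final DMSO 0.5%. Reactions ran 60–120 min at room temperature, then ADP-Glo reagent 40 min in the dark, then detection reagent 40 min, read by luminescence. Ki was derived from IC50 by Cheng-Prusoff.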

In the next test the target is CDK7/Cyclin H/MNAT1 (Homo sapiens, UniProt P50613). Nature of the test: Inhibition of CDK7/cyclin H/MAT1 (unknown origin) using HYSPTSPSYSPTSPSYSPTSPSKKKK-O substrate incubated for 120 mins measured after 40 mins incubation under dark by ADP-glo based luminescence assay. In kind it is protein-complex assay. Put shortly:
as §1

Test [3] concerns the target Cyclin-dependent kinase 2/cyclin E1 (Homo sapiens, UniProt P24941). Nature of the test: Inhibition of CDK2/cyclin E (unknown origin) using histone 1 protein substrate incubated for 120 mins measured after 40 mins incubation under dark by ADP-glo based luminescence assay. In kind it is protein-complex assay. Put shortly:
as §1

Test [4] concerns the target T1, Receptor-type tyrosine-protein kinase FLT3 (Homo sapiens, UniProt P36888).
T1 sequence (P36888 whole entry): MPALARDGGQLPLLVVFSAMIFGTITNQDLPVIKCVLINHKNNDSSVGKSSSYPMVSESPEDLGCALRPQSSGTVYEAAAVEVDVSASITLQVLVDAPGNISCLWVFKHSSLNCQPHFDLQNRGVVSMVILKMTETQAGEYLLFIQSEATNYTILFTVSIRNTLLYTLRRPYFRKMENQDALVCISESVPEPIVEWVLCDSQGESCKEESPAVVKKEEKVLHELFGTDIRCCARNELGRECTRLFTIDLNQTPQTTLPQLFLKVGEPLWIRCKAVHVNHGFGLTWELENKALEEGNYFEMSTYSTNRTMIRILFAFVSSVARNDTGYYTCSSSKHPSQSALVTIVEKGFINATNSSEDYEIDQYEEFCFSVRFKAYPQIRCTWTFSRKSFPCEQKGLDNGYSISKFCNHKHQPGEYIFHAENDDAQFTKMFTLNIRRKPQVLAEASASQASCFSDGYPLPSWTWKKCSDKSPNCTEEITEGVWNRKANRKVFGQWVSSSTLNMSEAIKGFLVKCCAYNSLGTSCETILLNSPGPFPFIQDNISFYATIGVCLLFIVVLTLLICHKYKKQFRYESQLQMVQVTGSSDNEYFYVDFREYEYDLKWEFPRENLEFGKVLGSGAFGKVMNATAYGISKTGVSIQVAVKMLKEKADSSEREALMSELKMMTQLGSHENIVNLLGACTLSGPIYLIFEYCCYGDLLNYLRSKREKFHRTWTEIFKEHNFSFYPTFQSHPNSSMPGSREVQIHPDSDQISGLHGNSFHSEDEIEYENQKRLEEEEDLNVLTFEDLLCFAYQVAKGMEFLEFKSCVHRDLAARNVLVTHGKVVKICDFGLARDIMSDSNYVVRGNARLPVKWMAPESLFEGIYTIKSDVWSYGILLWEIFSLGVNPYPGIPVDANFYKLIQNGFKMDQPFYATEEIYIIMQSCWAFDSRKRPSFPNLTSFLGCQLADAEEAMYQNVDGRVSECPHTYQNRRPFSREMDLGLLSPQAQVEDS
As to the kind of experiment: Inhibition of wild type FLT3 (unknown origin) using Glu/Tyr peptide substrate incubated for 120 mins measured after 40 mins incubation under dark by ADP-glo based luminescence assay. Put shortly: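 In-house ADP-Glo assay with poly(Glu,Tyr) 4:1 substrate in 40 mM Tris pH 7.5, 20 mM MgCl2, 50 µM DTT, 0.1 mg/mL BSA. Kinase at 20 nM. ADP-Glo reagent 40 min in the dark, detection reagent 30–40 min, then luminescence. Ki was derived from IC50 by Cheng-Prusoff.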

What is called Ki is a measure of affinity in units of concentration, obtained from inhibition or displacement. A word on the GI50: it is the concentration that inhibits growth by half. The low end stands for greater sensitivity of the cells, the high end for lower sensitivity of the cells.

Sequence of Cyclin-dependent kinase 1/cyclin B1 (P06493 whole entry): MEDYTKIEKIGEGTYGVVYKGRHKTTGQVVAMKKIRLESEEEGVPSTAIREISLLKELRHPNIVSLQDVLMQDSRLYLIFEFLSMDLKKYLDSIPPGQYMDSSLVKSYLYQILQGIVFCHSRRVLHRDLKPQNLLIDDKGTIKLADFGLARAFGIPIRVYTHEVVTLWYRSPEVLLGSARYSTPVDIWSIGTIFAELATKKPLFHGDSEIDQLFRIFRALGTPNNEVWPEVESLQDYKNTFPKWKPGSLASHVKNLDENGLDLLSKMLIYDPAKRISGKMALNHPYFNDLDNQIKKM
Sequence of Cyclin-dependent kinase 1/cyclin B1 (P14635 whole entry, further chain): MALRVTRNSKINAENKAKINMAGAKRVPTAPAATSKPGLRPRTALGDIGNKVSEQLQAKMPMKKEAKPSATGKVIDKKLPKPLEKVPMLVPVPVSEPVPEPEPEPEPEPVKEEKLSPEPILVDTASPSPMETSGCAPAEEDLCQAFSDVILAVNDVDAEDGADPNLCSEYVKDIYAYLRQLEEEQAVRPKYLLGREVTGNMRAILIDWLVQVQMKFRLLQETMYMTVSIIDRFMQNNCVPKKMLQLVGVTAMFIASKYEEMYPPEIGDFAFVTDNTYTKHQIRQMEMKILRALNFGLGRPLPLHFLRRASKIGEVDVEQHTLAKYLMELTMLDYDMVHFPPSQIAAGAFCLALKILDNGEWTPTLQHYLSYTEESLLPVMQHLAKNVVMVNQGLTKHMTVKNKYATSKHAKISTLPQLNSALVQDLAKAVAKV
Sequence of CDK7/Cyclin H/MNAT1 (P51946 whole entry): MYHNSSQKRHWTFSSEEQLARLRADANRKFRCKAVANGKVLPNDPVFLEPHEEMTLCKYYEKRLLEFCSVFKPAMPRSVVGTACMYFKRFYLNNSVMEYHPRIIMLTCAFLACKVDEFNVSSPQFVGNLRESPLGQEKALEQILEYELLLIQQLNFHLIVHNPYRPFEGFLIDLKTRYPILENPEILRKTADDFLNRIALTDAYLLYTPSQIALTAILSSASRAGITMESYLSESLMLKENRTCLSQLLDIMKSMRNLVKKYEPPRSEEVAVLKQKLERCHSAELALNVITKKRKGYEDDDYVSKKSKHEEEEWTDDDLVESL
Sequence of CDK7/Cyclin H/MNAT1 (P50613 whole entry): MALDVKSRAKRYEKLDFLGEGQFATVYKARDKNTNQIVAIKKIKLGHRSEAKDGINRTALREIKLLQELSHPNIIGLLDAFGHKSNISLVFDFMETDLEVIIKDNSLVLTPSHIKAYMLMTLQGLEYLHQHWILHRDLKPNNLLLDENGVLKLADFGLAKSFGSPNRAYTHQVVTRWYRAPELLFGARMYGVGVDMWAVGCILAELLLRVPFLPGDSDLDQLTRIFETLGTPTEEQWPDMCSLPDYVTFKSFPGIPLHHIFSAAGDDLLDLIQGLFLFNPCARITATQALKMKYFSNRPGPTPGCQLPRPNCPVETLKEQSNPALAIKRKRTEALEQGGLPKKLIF
Sequence of CDK7/Cyclin H/MNAT1 (P51948 whole entry, further chain): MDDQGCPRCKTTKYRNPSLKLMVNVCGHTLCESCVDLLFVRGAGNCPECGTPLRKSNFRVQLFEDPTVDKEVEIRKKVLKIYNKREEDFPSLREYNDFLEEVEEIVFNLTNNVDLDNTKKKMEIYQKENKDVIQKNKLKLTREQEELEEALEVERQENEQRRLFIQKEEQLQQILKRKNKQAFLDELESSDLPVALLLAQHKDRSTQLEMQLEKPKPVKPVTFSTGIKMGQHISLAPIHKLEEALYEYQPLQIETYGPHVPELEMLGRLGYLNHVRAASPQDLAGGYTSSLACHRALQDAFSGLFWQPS

Take `CC(=O)N1CCCN(c2cccc(Nc3nccc(-c4n[nH]c5ccccc45)n3)c2)CC1`: the Ki in test [1] is 0.6 nM; in test [2] it was 0.727 µM; at CDK7/Cyclin H/MNAT1, above 5 µM; in test [3] it was above 5000 nM; in test [4] it was 1 nM. This compound showed a GI50 in the test with MV4-11 of 18 nM.

On to `CC(=O)N1CCN(c2ccc(Nc3nccc(-c4cn(C)c5ccccc45)n3)cc2)CC1`, for which the Ki in test [1] was 133 nM; in test [2], above 5 µM; on CDK7/Cyclin H/MNAT1, above 5 µM; in test [3] it was above 5000 nM; in test [4], 149 nM. Moreover, the GI50 with MV4-11 was 252 nM.

`CC(=O)N1CCN(c2ccc(Nc3nccc(-c4c[nH]c5ccccc45)n3)cc2)CC1`: the Ki in test [1] is 11 nM; in test [2], above 5 µM; at CDK7/Cyclin H/MNAT1, above 5 µM; in test [3], above 5000 nM; in test [4], 22 nM. For the same compound, growth in the test with MV4-11 was halved (GI50) at 33 nM.

Turning to `CC(=O)N1CCN(c2ccc(Nc3nccc(-c4cn(S(=O)(=O)c5ccc(C)cc5)c5ccccc45)n3)cc2)CC1`, the Ki in test [1] was 128 nM; in test [2] it was above 5 µM; at CDK7/Cyclin H/MNAT1 it was above 5 µM; in test [3], above 5000 nM; in test [4], above 5000 nM. Also, the GI50 in the test with MV4-11 was found to be 1560 nM.

Regarding `CN1CCN(c2cccc(Nc3nccc(-c4c[nH]c5ncccc45)n3)c2)CC1`, the inhibition constant (Ki) in test [1] was determined as 2 nM; in test [2], 0.531 µM; at CDK7/Cyclin H/MNAT1, 0.142 µM; in test [3], 84 nM; in test [4], 4 nM. Moreover, in the test on MV4-11, the GI50 was 5 nM.

For `CC(=O)N1CCN(c2ccc(Nc3nccc(-c4nn(C)c5ccccc45)n3)cc2)CC1`, the Ki was 274 nM in test [1]; above 5 µM in test [2]; above 5 µM at CDK7/Cyclin H/MNAT1; above 5000 nM in test [3]; 883 nM in test [4]. This compound also gave a GI50 in the test on MV4-11 of 181 nM.

With `CC(=O)N1CCN(c2ccc(Nc3ncc(C#N)c(-c4c(C)[nH]c5ccccc45)n3)cc2)CC1`, the Ki is 2 nM in test [1]; above 5 µM in test [2]; 0.536 µM on CDK7/Cyclin H/MNAT1; 2170 nM in test [3]; 119 nM in test [4]. The compound further returned a GI50 with MV4-11 of 390 nM.

With `CC(=O)N1CCCN(c2cccc(Nc3nccc(-c4cnc5n(C)cccc4-5)n3)c2)CC1`, the Ki in test [1] is 0.7 nM; in test [2], 1.76 µM; at CDK7/Cyclin H/MNAT1, above 5 µM; in test [3], above 5000 nM; in test [4] it was 1 nM. In the test on MV4-11, the GI50 is 24 nM.

With `CC(=O)N1CCN(c2ccc(Nc3nccc(-c4c[nH]c5ncccc45)n3)cc2)CC1`, the Ki is 0.1 nM in test [1]; 0.091 µM in test [2]; above 5 µM at CDK7/Cyclin H/MNAT1; 49 nM in test [3]; 0.8 nM in test [4]. This compound displayed a GI50 with MV4-11 below 1 nM.

As to `CC(=O)N1CCN(c2ccc(Nc3ncc(C#N)c(-c4cn(C)c5ccccc45)n3)cc2)CC1`, the Ki was found to be 7 nM in test [1]; 1.58 µM in test [2]; 1.62 µM on CDK7/Cyclin H/MNAT1; 1120 nM in test [3]; 37 nM in test [4]. In addition, in the test with MV4-11, the GI50 stood at 30 nM.

`CC(=O)N1CCCN(c2cccc(Nc3nccc(-c4c[nH]c5cccnc45)n3)c2)CC1`: the Ki in test [1] is 107 nM; in test [2], above 5 µM; at CDK7/Cyclin H/MNAT1 it was above 5 µM; in test [3] it was above 5000 nM; in test [4], 150 nM. The GI50 with MV4-11 came to 688 nM.

Consider `CC(=O)N1CCN(c2ccc(Nc3ncc(C#N)c(-c4c[nH]c5ccccc45)n3)cc2)CC1`, for which the inhibition constant Ki in test [1] is 0.4 nM; in test [2] it was 4.05 µM; on CDK7/Cyclin H/MNAT1 it was 0.426 µM; in test [3] it was above 5000 nM; in test [4], 4 nM. Growth in the test on MV4-11 was halved (GI50) at 4 nM.

Turning to `CN1CCN(c2cccc(Nc3nccc(-c4cn(C)c5ncccc45)n3)c2)CC1`, the Ki in test [1] is 13 nM; in test [2], above 5 µM; on CDK7/Cyclin H/MNAT1 it was above 5 µM; in test [3] it was 970 nM; in test [4], 40 nM. The compound further gave a GI50 in the test on MV4-11 of 24 nM.

In the case of `CN1CCN(c2cccc(Nc3nccc(-c4c[nH]c5cccnc45)n3)c2)CC1`, the inhibition constant Ki in test [1] was 20 nM; in test [2], above 5 µM; on CDK7/Cyclin H/MNAT1, above 5 µM; in test [3] it was above 5000 nM; in test [4], 217 nM. Growth in the test with MV4-11 was halved (GI50) at 405 nM.

For `CC(=O)N1CCCN(c2cccc(Nc3nccc(-c4c[nH]c5ncccc45)n3)c2)CC1`, the Ki in test [1] is 0.1 nM; in test [2], 0.051 µM; on CDK7/Cyclin H/MNAT1, 0.029 µM; in test [3] it was 31 nM; in test [4] it was 0.4 nM. The GI50 in the test on MV4-11 was found to be 20 nM.

Turning to `CC(=O)N1CCN(c2ccc(Nc3nccc(-c4c[nH]c5cccnc45)n3)cc2)CC1`, the Ki is 4 nM in test [1]; above 5 µM in test [2]; above 5 µM on CDK7/Cyclin H/MNAT1; above 5000 nM in test [3]; 32 nM in test [4]. The compound also registered a GI50 in the test on MV4-11 of 420 nM.

As to `CC(=O)N1CCN(c2ccc(Nc3nccc(-c4n[nH]c5ccccc45)n3)cc2)CC1`, the Ki is 207 nM in test [1]; above 5 µM in test [2]; above 5 µM on CDK7/Cyclin H/MNAT1; above 5000 nM in test [3]; above 5000 nM in test [4]. The compound further displayed a GI50 with MV4-11 of 346 nM.

For `CCc1nc(C(N)=O)c(Nc2ccc(N3CCC(N4CCN(C)CC4)CC3)c(OC)c2)nc1NC1CCOCC1` [GILTERITINIB], the GI50 in the test with MV4-11 was 2 nM. The Ki in test [2] is above 5 µM; on CDK7/Cyclin H/MNAT1 it was above 5 µM; in test [3] it was 1480 nM.
